How the values were obtained:
[1] = molecular target: T1, Neutrophil elastase (Homo sapiens, UniProt P08246); assay: In vitro inhibitory activity against human leukocyte elastase (HLE)
T1 sequence (P08246 whole entry): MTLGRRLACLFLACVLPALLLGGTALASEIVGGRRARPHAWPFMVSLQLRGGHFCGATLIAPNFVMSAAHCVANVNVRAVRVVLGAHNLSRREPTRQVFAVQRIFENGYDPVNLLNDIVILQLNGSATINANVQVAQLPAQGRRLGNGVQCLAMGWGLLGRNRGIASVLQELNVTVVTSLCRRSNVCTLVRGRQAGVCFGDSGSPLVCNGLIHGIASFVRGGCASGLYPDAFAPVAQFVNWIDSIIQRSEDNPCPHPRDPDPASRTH
Procedure, shortened: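 HLE at 1 μg/mL mixed with inhibitor, with enzyme activity read 2 min after mixing. IC50 (μM) is the inhibitor concentration that cuts HLE activity by 50%.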

[2] = molecular target: T2, Neutrophil elastase (Homo sapiens) (UniProt P08246); assay: Second-order rate constant for time-dependent inactivation of HLE for 15 min
T2 sequence (whole entry): T1 sequence (P08246 whole entry)
Procedure, shortened: (§1)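 Inactivation of HLE by inhibitor was followed over 15 min. The second-order rate constant was expressed as k_obs/[I] (M^-1 s^-1). Where inhibition was not time-dependent, Ki was instead calculated from the initial velocity.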

[3] = molecular target: T2, Neutrophil elastase (Homo sapiens)
[4] = molecular target: T2, Neutrophil elastase (Homo sapiens); assay: Second-order rate constant for time-dependent inactivation of Human Leukocyte Elastase for 15 min; procedure, shortened: as §1

IC50 [1] [nM] | k obs / 1 [2] [M⁻¹ s⁻¹] | k obs / 1 [3] [M⁻¹ s⁻¹] | k obs / 1 [4] [M⁻¹ s⁻¹] | SMILES
 | 10800 |  |  | CO[C@H]1C(=O)N2C(C(=O)OC(C)(C)C)=C(COC(N)=O)CS(=O)(=O)C12 (stereo partly specified)
1330 |  | 12700 |  | CO[C@H]1C(=O)N2C(C(=O)OC(C)(C)C)=C(COC(C)=O)CS(=O)(=O)C12 (stereo partly specified)
1000 |  |  |  | COCC1=C(C(=O)OC(C)(C)C)N2C(=O)[C@H](OC)C2S(=O)(=O)C1 (stereo partly specified)
130 | 63900 |  |  | CO[C@H]1C(=O)N2C(C(=O)OC(C)(C)C)=C(COC(=O)N[C@@H](Cc3ccccc3)C(=O)O)CS(=O)(=O)C12 (stereo partly specified)
 |  |  | 6100 | C=CCC1=C(C(=O)OC(C)(C)C)N2C(=O)[C@H](OC)C2S(=O)(=O)C1 (stereo partly specified)
 |  |  | 15100 | CO[C@H]1C(=O)N2C(C(=O)OC(C)(C)C)=C(COC(=O)NCc3ccccc3)CS(=O)(=O)C12 (stereo partly specified)
630 |  |  | 8600 | CO[C@H]1C(=O)N2C(C(=O)OC(C)(C)C)=C(CSc3nc(=O)c(=O)[nH]n3C)CS(=O)(=O)C12 (stereo partly specified)
 |  |  | 3500 | CO[C@H]1C(=O)N2C(C(=O)OC(C)(C)C)=C(CSc3nc[nH]n3)CS(=O)(=O)C12 (stereo partly specified)
 |  |  | 14900 | CO[C@H]1C(=O)N2C(C(=O)OC(C)(C)C)=C(CCl)CS(=O)(=O)C12 (stereo partly specified)
1820 |  |  | 4300 | CCOC(=S)SCC1=C(C(=O)OC(C)(C)C)N2C(=O)[C@H](OC)C2S(=O)(=O)C1 (stereo partly specified)
1620 |  |  | 15000 | CO[C@H]1C(=O)N2C(C(=O)OC(C)(C)C)=C(CSc3nnnn3C)CS(=O)(=O)C12 (stereo partly specified)
 |  |  | 3700 | CO[C@H]1C(=O)N2C(C(=O)OC(C)(C)C)=C(CSc3nnnn3CC(=O)O)CS(=O)(=O)C12 (stereo partly specified)
910 | 16800 |  |  | CO[C@H]1C(=O)N2C(C(=O)OC(C)(C)C)=C(C[S+]([O-])c3ccccc3)CS(=O)(=O)C12 (stereo partly specified)

Further lines, the compound ahead of its results:

SMILES | IC50 [1] [nM] | k obs / 1 [2] [M⁻¹ s⁻¹] | k obs / 1 [3] [M⁻¹ s⁻¹] | k obs / 1 [4] [M⁻¹ s⁻¹]
CO[C@H]1C(=O)N2C(C(=O)OC(C)(C)C)=C(CSc3nnc[nH]3)CS(=O)(=O)C12 (stereo partly specified) | 2400 |  |  | 
CO[C@H]1C(=O)N2C(C(=O)OC(C)(C)C)=C(COC(=O)c3ccccc3)CS(=O)(=O)C12 (stereo partly specified) |  |  |  | 32500
CO[C@H]1C(=O)N2C3=C(COC3=O)CS(=O)(=O)C12 (stereo partly specified) | 57800 |  |  | 46
CO[C@H]1C(=O)N2C(C(=O)OC(C)(C)C)=C(C)CS(=O)(=O)C12 (stereo partly specified) |  | 1630 |  | 
CO[C@H]1C(=O)N2C(C(=O)OC(C)(C)C)=C(CS(=O)(=O)c3ccccc3)CS(=O)(=O)C12 (stereo partly specified) | 440 |  |  | 
CO[C@H]1C(=O)N2C(C(=O)OC(C)(C)C)=C(CSc3nnc(C)s3)CS(=O)(=O)C12 (stereo partly specified) | 2230 | 7900 |  | 
CO[C@H]1C(=O)N2C(C(=O)OC(C)(C)C)=C(COC(=O)C(C)(C)C)CS(=O)(=O)C12 (stereo partly specified) |  |  |  | 15800
CO[C@H]1C(=O)N2C(C(=O)OC(C)(C)C)=C(CSc3nccn3C)CS(=O)(=O)C12 (stereo partly specified) | 2330 |  |  | 1880
CO[C@H]1C(=O)N2C(C(=O)OC(C)(C)C)=C(COC(=O)CCC(=O)O)CS(=O)(=O)[C@H]12 |  | 13800 |  | 
